Laboratory results: PubChem BioAssay
The source made the active and inactive calls.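 Rule for the calls, unless noted: active = Her2 level under about 52% in both replicate screens, with viability over 70% of control (limit read from the data); inconclusive = Her2 under the limit in one screen only, or viability under 70%; inactive = Her2 level above the set limit.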

Key:
[1] = reducers of endogenous Her2 protein level, primary screen, SKBR3 breast tumor cells, AlphaScreen, ATP viability (AID 461); conditions: 18-24 h, measured here: SKBR3 viability, ATP luminescence, at 10 µM;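 for Her2 level: lower value means less Her2 protein in the cells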;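 for viability: percent of carrier control wells set as 100% viability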
[2] = molecular target: Receptor tyrosine-protein kinase erbB-2 (Homo sapiens) (UniProt P04626); experiment: as above; conditions: 18-24 h, at 10 µM, stronger effect = lower value
[3] = SK-BR-3 cell growth inhibitors, pilot screen, 24 h, human (AID 572;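 active = viability at or below 10% of carrier control in both of two separate runs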;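 note: compound exposure lasted between 18 and 24 h rather than exactly 24 h; 100% = carrier-treated control wells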); conditions: SK-BR-3 viability, CellTiter-Glo luminescence, at 10 µM, stronger effect = lower value
[4] = HUVEC growth inhibition – cell-based, human, primary screen (AID 575;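 active = viability at or below 30% in both replicate assays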;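 note: 100% = median of untreated cell wells with 0.1% DMSO on each plate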); conditions: HUVEC proliferation, CellTiter-Glo luminescence, 72 h; at 10 µM; stronger effect = lower value
Procedure, shortened: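 system = HUVEC primary cells | amount = 1250 cells/well | buffer or medium = supplemented EBM, 2% fetal bovine serum | dosing = single-point 10 µM, DMSO 0.1% final | times = 72 h compound incubation | detection = CTG luminescence | read-out = % viability relative to median vehicle-well signal on each plate | control set = vehicle and MePR control wells | format = collagen-coated 384-well format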

[5] = growth inhibitors of H69AR lung tumor, primary screen, human, duplicate replicates (AID 580;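 active = viability at or under a set limit in both replicates, limit being median viability minus 3 SD, cut at about 48% in these data, passing the limit was not always enough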;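 note: 100% = mean luminescence of untreated wells and 0% = no signal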); conditions: H69AR lung tumor cells viability, ATP luminescence, 72 h; at 10 µM; stronger effect = lower value
[6] = reversal of MRP1-mediated doxorubicin resistance, pilot screen, H69AR cells, doxorubicin co-treatment (AID 601;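 active = viability loss from added drug above about 55%, and viability with drug at most 40%, in both replicates, limit read from the data, passing the limit was not always enough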); conditions: CellTiter-Glo, 72 h, at 10 µM; for differential viability (reversal): stronger effect = higher value
[7] = 384-well plate pilot, post-Golgi transport modulator project, inhibition of yeast transport mutant growth (AID 636; in the data active = inhibition above about 31%); conditions: absorbance 615 nm, about 18 h, stronger effect = higher value
[8] = growth suppression of yeast trafficking mutant, preliminary HTS, modulators of trafficking downstream of Golgi apparatus project, 1536-format plate, OD 615 nm (AID 637; in the data active = inhibition above about 30%); conditions: yeast transport mutant growth, absorbance 615 nm, 18 h; stronger effect = higher value
[9] = H69AR cells + 2 uM doxorubicin, measured here: viability with 2 uM doxorubicin, stronger effect = lower value
[10] = H69AR cells, compound alone cytotoxicity

Sequence of Receptor tyrosine-protein kinase erbB-2 (Homo sapiens) (P04626 whole entry, looked up): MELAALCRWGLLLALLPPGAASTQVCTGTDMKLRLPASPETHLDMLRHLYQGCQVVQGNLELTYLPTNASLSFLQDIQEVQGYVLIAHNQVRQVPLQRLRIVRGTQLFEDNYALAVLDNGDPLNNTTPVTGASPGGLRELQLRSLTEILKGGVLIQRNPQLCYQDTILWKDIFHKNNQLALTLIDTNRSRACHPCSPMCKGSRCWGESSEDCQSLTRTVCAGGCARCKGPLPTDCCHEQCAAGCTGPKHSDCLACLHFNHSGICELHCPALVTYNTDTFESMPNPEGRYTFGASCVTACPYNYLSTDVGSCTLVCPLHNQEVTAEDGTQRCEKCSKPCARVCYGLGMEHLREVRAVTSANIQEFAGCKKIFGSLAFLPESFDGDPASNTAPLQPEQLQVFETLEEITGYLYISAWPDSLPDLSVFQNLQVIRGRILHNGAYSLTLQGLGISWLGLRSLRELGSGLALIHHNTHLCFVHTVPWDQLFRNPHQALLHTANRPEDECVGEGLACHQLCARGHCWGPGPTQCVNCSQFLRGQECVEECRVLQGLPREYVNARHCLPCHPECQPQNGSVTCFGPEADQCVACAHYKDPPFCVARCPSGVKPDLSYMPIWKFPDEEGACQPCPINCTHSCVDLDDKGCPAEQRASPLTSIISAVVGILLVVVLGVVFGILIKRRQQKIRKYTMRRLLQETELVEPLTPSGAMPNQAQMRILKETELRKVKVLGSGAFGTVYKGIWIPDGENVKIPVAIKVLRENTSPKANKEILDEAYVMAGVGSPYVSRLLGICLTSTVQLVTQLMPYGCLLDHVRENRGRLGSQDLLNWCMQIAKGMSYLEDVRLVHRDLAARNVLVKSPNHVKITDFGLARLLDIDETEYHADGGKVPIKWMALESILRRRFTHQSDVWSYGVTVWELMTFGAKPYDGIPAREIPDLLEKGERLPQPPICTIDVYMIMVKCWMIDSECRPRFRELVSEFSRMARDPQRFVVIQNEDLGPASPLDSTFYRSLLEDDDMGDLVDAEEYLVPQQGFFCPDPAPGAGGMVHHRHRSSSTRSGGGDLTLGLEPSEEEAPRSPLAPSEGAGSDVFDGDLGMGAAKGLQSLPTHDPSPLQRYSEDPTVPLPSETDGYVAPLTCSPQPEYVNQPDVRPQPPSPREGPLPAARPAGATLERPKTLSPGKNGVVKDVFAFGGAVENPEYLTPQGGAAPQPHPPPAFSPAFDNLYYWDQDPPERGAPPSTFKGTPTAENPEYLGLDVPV

SMILES	viability [1] [%]	Her2 level [2]	viability [3]	viability [4]	viability [5]	differential viability (reversal) ([6]; H69AR cells + 2 uM doxorubicin)	viability [6, 9] [%]	viability [6, 10] [%]	inhibition [7]	inhibition [8]
O=C(NCCN1CCOCC1)c1csc2c1CCCC2	97.5	83% (inactive)	97.5% (inactive)	95% (inactive)	102% (inactive)	16.4% (inactive)	86	102	-7.3% (inactive)	-1.83% (inactive)
Cc1nc2c(=O)oc3ccccc3c2n1-c1ccccc1	117	100% (inactive)	117% (inactive)	107% (inactive)	98.4% (inactive)	13.4% (inactive)	85.1	98.4	-6.93% (inactive)	2.74% (inactive)
O=C(OCCCN1CCCC1)C1(c2ccccc2)CCCC1	82.5	117% (inactive)	82.5% (inactive)	121% (inactive)	88.6% (inactive)	6.39% (inactive)	82.2	88.6	-2.84% (inactive)	-13.3% (inactive)
COCCSc1ccccc1C(=O)Nc1cc(C)on1	91	90% (inactive)	91% (inactive)	95.4% (inactive)	94.5% (inactive)	4.69% (inactive)	89.8	94.5	0.39% (inactive)	-2.74% (inactive)
O=C(c1ccco1)N1CCN(S(=O)(=O)c2ccc(Oc3ccccc3)cc2)CC1	82	102% (inactive)	82% (inactive)	78.6% (inactive)	90.6% (inactive)	-6.27% (inactive)	96.8	90.6	-1.35% (inactive)	5.74% (inactive)
O=S(=O)(c1ccc2nc(Cc3cccc(C(F)(F)F)c3)[nH]c2c1)N1CCOCC1	104	91% (inactive)	104% (inactive)	67.9% (inactive)	82.9% (inactive)	3.53% (inactive)	79.4	82.9	-1.69% (inactive)	-0.16% (inactive)
CSc1nnc2n(CCc3ccccc3)c(=O)c3c4c(sc3n12)CCCC4	104	94% (inactive)	104% (inactive)	96.3% (inactive)	102% (inactive)	25.7% (inactive)	76	102	-1.45% (inactive)	0.16% (inactive)
C=CCOc1cccc(C2/C(=C(\O)c3ccc(F)cc3)C(=O)C(=O)N2CCN(C)C)c1 (stereo not given)	96.5	97.5% (inactive)	96.5% (inactive)	98% (inactive)	105% (inactive)	10.4% (inactive)	94.6	105	-2.11% (inactive)	0.98% (inactive)
O=C1N2c3ccccc3CCc3cccc(c32)C1(O)C(F)(F)F (stereo not given)	94.5	90.5% (inactive)	94.5% (inactive)	96.4% (inactive)	95.7% (inactive)	0.66% (inactive)	95	95.7	-5.87% (inactive)	6.56% (inactive)
O=C(Nc1cccc(C(F)(F)F)c1)c1ccco1	129	79.5% (inactive)	129% (inactive)	95.9% (inactive)	103% (inactive)	19.4% (inactive)	84	103	-5.33% (inactive)	8.52% (inactive)
Cc1nnc(SCC(=O)Nc2ccc(Br)cn2)[nH]c1=O	118	85% (inactive)	118% (inactive)	98.7% (inactive)	98.3% (inactive)	4.71% (inactive)	93.6	98.3	1.84% (inactive)	8.17% (inactive)
CC(C)=CCCC(C)CN(C)CCc1ccccn1 (stereo not given)	79	97% (inactive)	79% (inactive)	101% (inactive)	98.6% (inactive)	21.2% (inactive)	77.3	98.6	-5.19% (inactive)	-3.61% (inactive)
O=C1CN(Cc2ccccc2)C(=NCc2ccco2)S1	97	74% (inactive)	97% (inactive)	97.7% (inactive)	86.7% (inactive)	4.9% (inactive)	81.8	86.7	-6.49% (inactive)	2.95% (inactive)
CC(=O)Nc1ccc(S(=O)(=O)NCC(C)NS(=O)(=O)c2ccc(NC(C)=O)cc2)cc1 (stereo not given)	106	114% (inactive)	106% (inactive)	94.5% (inactive)	98.6% (inactive)	3.06% (inactive)	95.5	98.6	0.13% (inactive)	-1.27% (inactive)
CN(C)C(CN1C(=O)C2CC=CCC2C1=O)c1cn(C)c2ccccc12 (stereo not given)	104	85.5% (inactive)	104% (inactive)	89.9% (inactive)	95.4% (inactive)	6.72% (inactive)	88.7	95.4	-6.71% (inactive)	-1.59% (inactive)
COc1cc(C)c(N)cc1C(C)C	103	91% (inactive)	103% (inactive)	89.2% (inactive)	94.1% (inactive)	1.33% (inactive)	92.8	94.1	-2.93% (inactive)	-0.82% (inactive)

SMILES	viability [1] [%]	Her2 level [2]	viability [3]	viability [4]	viability [5]	differential viability (reversal) ([6]; H69AR cells + 2 uM doxorubicin)	viability [6, 9] [%]	viability [6, 10] [%]	inhibition [7]	inhibition [8]
CC1CN(C(=O)c2cc3cc(Cl)cc(Cl)c3oc2=O)CC(C)O1 (stereo not given)	83.5	102% (inactive)	83.5% (inactive)	96.8% (inactive)	92.4% (inactive)	4.73% (inactive)	87.7	92.4	-3.47% (inactive)	23.8% (inactive)
C=CCn1c(COc2ccccc2F)nnc1SCC(=O)N1CC(=O)Nc2ccccc21	92	104% (inactive)	92% (inactive)	109% (inactive)	92.2% (inactive)	2.88% (inactive)	89.3	92.2	-4.46% (inactive)	51.5% (active)
CCN(CC)c1ccc(CNc2ccc(Br)cn2)cc1	108	92.5% (inactive)	108% (inactive)	106% (inactive)	90.7% (inactive)	-14.7% (inactive)	105	90.7	-0.66% (inactive)	-3.11% (inactive)
CCCCN(CCCC)CCCNC(=O)CC1Oc2ccc(C)cc2NC1=O (stereo not given)	102	84.5% (inactive)	102% (inactive)	78% (inactive)	90.7% (inactive)	4.72% (inactive)	86	90.7	-6.76% (inactive)	-3.17% (inactive)
CCCCC(CC)C(=O)Nc1ccc(Cl)cn1 (stereo not given)	103	102% (inactive)	103% (inactive)	98.3% (inactive)	94.3% (inactive)	12.2% (inactive)	82.1	94.3	-5.47% (inactive)	1.97% (inactive)
N#Cc1ccc(COC(=O)Cn2nnc(-c3ccccc3)n2)cc1	111	96% (inactive)	111% (inactive)	89.5% (inactive)	70.7% (inactive)	6.57% (inactive)	64.1	70.7	-3.12% (inactive)	-0.95% (inactive)
CCN(CC)CCNC(=O)CCn1c(=S)[nH]c2cc3c(cc2c1=O)OCO3	79	89.5% (inactive)	79% (inactive)	89.8% (inactive)	90.1% (inactive)	0.295% (inactive)	89.8	90.1	-4.59% (inactive)	-2.3% (inactive)
COc1cc(C2c3c(n[nH]c3C)C(=O)N2c2ccc(Br)cc2)ccc1O (stereo not given)	95	62.5% (inactive)	95% (inactive)	73.9% (inactive)	87.8% (inactive)	5.68% (inactive)	82.2	87.8	-0.13% (inactive)	-1% (inactive)
CCC(Sc1ncccc1C(=O)O)C(=O)N1CCCC1 (stereo not given)	92	93.5% (inactive)	92% (inactive)	95.5% (inactive)	101% (inactive)	14% (inactive)	87.2	101	2.47% (inactive)	-5.9% (inactive)
Cc1ccc(S(=O)(=O)C2(C(=O)NC3CCCC3)CC2)cc1	148	87.5% (inactive)	148% (inactive)	104% (inactive)	97.1% (inactive)	9.32% (inactive)	87.8	97.1	-2.34% (inactive)	-2.22% (inactive)
O=C(O)CCC1(C(=O)O)OCCc2ccccc21 (stereo not given)	112	83% (inactive)	112% (inactive)	107% (inactive)	97.5% (inactive)	7.12% (inactive)	90.3	97.5	-5.54% (inactive)	2.86% (inactive)
CCOc1ncccc1C(=O)OCC(=O)Nc1ncc(C(F)(F)F)cc1Cl	99.5	95% (inactive)	99.5% (inactive)	97.2% (inactive)	93.8% (inactive)	-0.51% (inactive)	94.3	93.8	-1.58% (inactive)	7.9% (inactive)
C=CCc1c(C)nc(SC)nc1Nc1ccc(C(=O)O)cc1	106	74.5% (inactive)	106% (inactive)	84.2% (inactive)	86.9% (inactive)	1.22% (inactive)	85.7	86.9	-6.89% (inactive)	3.28% (inactive)
CC(=O)Nc1ccc(S(=O)(=O)N2CCN=C2C)cc1	92.5	95% (inactive)	92.5% (inactive)	109% (inactive)	99.4% (inactive)	2.62% (inactive)	96.8	99.4	-6.27% (inactive)	-5.08% (inactive)
COc1ccc(Cn2nnnc2C(c2ccccc2OC)N2CCC(C(N)=O)CC2)cc1 (stereo not given)	100	91% (inactive)	100% (inactive)	105% (inactive)	85.4% (inactive)	1.34% (inactive)	84	85.4	-5.73% (inactive)	8.52% (inactive)
COc1ccc(-c2cc(C(F)F)n3ncc(C(=O)NCC4CCCO4)c3n2)cc1 (stereo not given)	92	89% (inactive)	92% (inactive)	82.7% (inactive)	73.6% (inactive)	-3.58% (inactive)	77.2	73.6	-0.79% (inactive)	4.35% (inactive)
